From ChEMBL document CHEMBL1141188, “Methyl substitution on the piperidine ring of N-[omega-(6-methoxynaphthalen-1-yl)alkyl] derivatives as a probe for selective binding and activity at the sigma(1) receptor” (J Med Chem, 2005)

Key:
[1] = target: T1, 3-beta-hydroxysteroid-Delta(8),Delta(7)-isomerase (Cavia porcellus, UniProt Q60490); experiment: Displacement of [3H](+/-)-emopamil from delta8-delta7 sterol isomerase (SI) site in guinea pig liver membranes; format: cell membranes, Membrane
T1 sequence (Q60490 whole entry): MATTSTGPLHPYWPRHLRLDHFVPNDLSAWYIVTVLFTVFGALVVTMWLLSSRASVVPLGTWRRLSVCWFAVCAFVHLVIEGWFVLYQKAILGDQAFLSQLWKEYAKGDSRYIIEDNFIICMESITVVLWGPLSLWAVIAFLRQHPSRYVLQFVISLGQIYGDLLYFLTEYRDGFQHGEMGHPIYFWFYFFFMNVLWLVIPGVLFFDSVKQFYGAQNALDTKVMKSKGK
Method in brief: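 Guinea pig liver membranes with (±)-[3H]emopamil; (±)-ifenprodil defined nonspecific binding. IC50 from six to nine concentrations, two or three duplicate experiments; Ki by nonlinear curve fitting.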

[2] = target: Sigma 2 receptor; experiment: Displacement of [3H]DTG from sigma 2 receptor in rat liver membranes; format: cell membranes, Membrane
[3] = organism: Cavia porcellus; experiment: Selectivity for guinea pig delta8-delta7 sterol isomerase (SI) site over guinea pig sigma 1 receptor
[4] = target: Sigma non-opioid intracellular receptor 1 (Cavia porcellus, UniProt Q60492); experiment: Displacement of [3H](+)-pentazocine from sigma 1 receptor in guinea pig brain membranes; format: cell membranes, Membrane
[5] = target: Sigma non-opioid intracellular receptor 1 (Cavia porcellus) (UniProt Q60492); experiment: […] rat sigma 2 receptor over guinea pig sigma 1 receptor
[6] = target: Sigma non-opioid intracellular receptor 1 (Rattus norvegicus) (UniProt Q9R0C9); experiment: Percentage inhibition of rat C6 glioma cell proliferation mediated by sigma 1 receptor at 50 uM
Chain of Sigma non-opioid intracellular receptor 1 (Rattus norvegicus) (Q9R0C9 whole entry): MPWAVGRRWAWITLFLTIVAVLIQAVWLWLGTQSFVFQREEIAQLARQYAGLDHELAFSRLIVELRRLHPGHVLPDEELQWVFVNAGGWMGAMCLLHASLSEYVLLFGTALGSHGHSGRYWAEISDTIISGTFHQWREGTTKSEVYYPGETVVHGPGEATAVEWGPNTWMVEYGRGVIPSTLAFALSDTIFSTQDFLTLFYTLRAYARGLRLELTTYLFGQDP

Chain of Sigma non-opioid intracellular receptor 1 (Cavia porcellus) (Q60492 whole entry): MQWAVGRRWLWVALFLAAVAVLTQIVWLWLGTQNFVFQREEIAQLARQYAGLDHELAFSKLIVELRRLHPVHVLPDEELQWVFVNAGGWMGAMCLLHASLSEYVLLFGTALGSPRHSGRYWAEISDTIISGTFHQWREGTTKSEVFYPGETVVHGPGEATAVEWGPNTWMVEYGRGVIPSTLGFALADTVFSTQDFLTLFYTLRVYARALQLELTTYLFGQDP
Chain of Sigma non-opioid intracellular receptor 1 (Q60492 whole entry): as above

Structure (SMILES) | Ki [1] [nM] | Ki [2] [nM] | Ratio Ki [3] | Ki [4] [nM] | Ratio Ki [5] | inhibition [6] [%]
CC(C(O)c1ccc(O)cc1)N1CCC(Cc2ccccc2)CC1 (racemic) [IFENPRODIL] | 4.7 |  |  |  |  | 
COc1ccc2c(CCCCN3CCCC[C@@H]3C)cccc2c1 | 7.2 | 53.8 | 14 | 0.5 | 108 | 
COc1ccc2c(CCCCN3CCCC[C@H]3C)cccc2c1 | 6.44 | 49.2 | 4.5 | 1.43 | 34 | 
COc1ccc2c(CCCN3CCCC[C@@H]3C)cccc2c1 | 46.5 | 104 | 6.6 | 7.05 | 15 | 
COc1ccc2c(c1)CCCC2CCCN1CCC(C)CC1 (configuration not stated) | 5.34 | 31.4 | 3 | 1.78 | 18 | 
COc1ccc2c(CCCCN3CCCCC3(C)C)cccc2c1 | 11.7 | 28.6 | 0.5 | 22.2 | 1.3 | 
COc1ccc2c(CCCCN3CCC(C)(C)CC3)cccc2c1 | 1.82 | 17.9 | 0.8 | 2.25 | 8 | 
COc1ccc2c(CCCCN3CCCC(C)(C)C3)cccc2c1 | 1.89 | 67.4 | 5.3 | 0.36 | 187 | 
COc1ccc2c(CCCN3CCC[C@@H](C)C3)cccc2c1 | 19.3 | 60.2 | 14 | 1.35 | 45 | 
COc1ccc2c(CCCN3CCCC[C@H]3C)cccc2c1 | 11.1 | 86.2 | 6.1 | 1.83 | 47 | 
COc1ccc2c(CCCN3CCCCC3)cccc2c1 | 37.6 | 175 | 4.8 | 7.8 | 22 | 
COc1ccc2c(c1)CCCC2CCCCN1CCC(C)CC1 (configuration not stated) | 5.55 | 36.3 | 13 | 0.42 | 86 | 53
COc1ccc2c(CCCN3CCC(C)(C)CC3)cccc2c1 | 9.04 | 26.3 | 6.1 | 1.47 | 18 | 
COc1ccc2c(c1)CCCC2CCCN1CCCCC1(C)C (configuration not stated) | 16.4 | 115 | 0.1 | 178 | 0.6 | 
c1ccc(CCN2CCCCC2)cc1 |  |  |  |  |  | 5
COc1ccc2c(c1)CCCC2CCCCN1CCC(C)(C)CC1 (configuration not stated) | 4.11 | 17.5 | 14 | 0.3 | 58 | 
COc1ccc2c(c1)CCCC2CCCCN1CCCCC1 (configuration not stated) | 3.57 | 48.7 | 3.5 | 1.01 | 48 | 47

Structure (SMILES) | Ki [1] [nM] | Ki [2] [nM] | Ratio Ki [3] | Ki [4] [nM] | Ratio Ki [5] | inhibition [6] [%]
COc1ccc2c(CCCCN3CCC[C@H](C)C3)cccc2c1 | 2.81 | 32.7 | 4.3 | 0.66 | 50 | 
COc1ccc2c(CCCN3CCCCC3(C)C)cccc2c1 | 14.9 | 94 | 0.014 | 1060 | 0.09 | 
COc1ccc2c(c1)CCCC2CCCN1CCCC(C)(C)C1 (configuration not stated) |  |  |  |  |  | 47
COc1ccc2c(c1)CCCC2CCCN1CCCCC1 (configuration not stated) | 17.9 | 26.2 | 15 | 1.2 | 22 | 
Cc1ccccc1NC(=N)Nc1ccccc1C |  |  |  |  |  | 20
CC(C)=CCN1CC[C@]2(C)c3cc(O)ccc3C[C@H]1[C@H]2C [(+)-PENTAZOCINE] | > 10000 |  |  |  |  | 35
COc1ccc2c(CCCCN3CCC(C)CC3)cccc2c1 | 8.04 | 17.9 | 268 | 0.03 | 597 | 
COc1ccc2c(CCCCN3CCCCC3)cccc2c1 | 19.5 | 151 | 17 | 1.14 | 132 | 
COc1ccc2c(c1)CCCC2CCCCN1CCCCC1(C)C (configuration not stated) | 8.97 | 29.5 | 1.4 | 6.16 | 4.8 | 
O=C(Cc1ccc(Cl)c(Cl)c1)OCCN1CCCC1 |  |  |  |  |  | 25
COc1ccc2c(CCCCN3CCC[C@@H](C)C3)cccc2c1 | 14.6 | 64 | 61 | 0.24 | 266 | 
COc1ccc2c(c1)CCCC2CCCN1CCC(C)(C)CC1 (configuration not stated) | 5.39 | 31.4 | 3 | 1.18 | 27 | 
COc1ccc2c(c1)CCCC2CCCCN1CCCC(C)(C)C1 (configuration not stated) |  |  |  |  |  | 31
COc1ccc2c(CCCN3CCC(C)CC3)cccc2c1 | 19.5 | 38.9 | 13 | 1.5 | 26 | 
CCCN(CCC)CCc1ccc(OC)c(OCCc2ccccc2)c1 | 14.6 | 212 |  |  |  | 
COc1ccc2c(CCCN3CCC[C@H](C)C3)cccc2c1 | 3.41 | 59.3 | 1 | 3.32 | 18 | 
COc1ccc2c(CCCN3CCCC(C)(C)C3)cccc2c1 | 8.71 | 238 | 25 | 0.35 | 680 | 
